Compound activity: PubChem, Broad Institute
Rows were chosen to be rich in hits. Some 3.4% of all compounds tested hit in one or more screens of this group.
AF4-AF9 inh = inhibitors of AF4 peptide binding to AF9, primary screen, biochemical, AlphaScreen, biotin-AF4 peptide, FLAG-AF9, single point | inhibition, % at 10 µM | 0.47% of 350,000 active | AID 651704, 2012 | Protein AF-9 (Homo sapiens), P42568;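 active = every replicate reaching a set inhibition limit, whatever the replicate mean, cut at about 25% in these data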
rRNA inh HTS = reduced GFP signal of wild-type E. coli, primary screen, bacterial rRNA inhibitor project, GFP/RFP fluorescence, OD600, single point; E. coli WT GFP vs humanized-ribosome RFP mutants, 24 h; active compounds read low; DMSO median 0, no signal -100; GFP signal change (wild-type ribosome), % (no concentration beside the values); 1.6% of 350,000 active;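 active = significant combined selectivity score with lowered wild-type GFP, culture density cut under 30%, mutant RFP and density less affected; inactive = any of these conditions unmet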
S100A4 inh HTS = inhibitors of S100A4-myosin IIA peptide binding, primary screen, biochemical, fluorescence polarization, TAMRA-MyoIIA peptide; 0.14% of 360,000 active; inhibition, % at 10.7 µM; Protein S100-A4 (Homo sapiens), P26447; AID 652163, 2013;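 active = mean inhibition of at least 70% across replicates, with every replicate also reaching that level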
Target sequence (P26447 whole entry, looked up): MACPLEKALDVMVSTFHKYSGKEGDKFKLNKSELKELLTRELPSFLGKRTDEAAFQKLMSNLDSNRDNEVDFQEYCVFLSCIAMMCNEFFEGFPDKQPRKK
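incubation = readout 5 min after mixing, signal stable up to 60 min | system = S100A4 monomer protein | buffer or medium = HEPES pH 7.2 with CaCl2, KCl, NaCl, DTT, Triton | benchmarks = neutral control DMSO, positive control TFP | also added = fluorescent myosin IIA peptide, 5 nM | compound dosing = one concentration per compound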
SIRT5 block = SIRT5 desuccinylase inhibitors, primary screen, biochemical, fluorescence imaging, single point, set 5 | AID 652115, 2013 | NAD-dependent protein deacylase sirtuin-5, mitochondrial (Homo sapiens), Q9NXA8 | inhibition, % at 15 µM | Purified SirT5, succinyl-peptide AMC, trypsin-coupled fluorescence | 1.1% of 330,000 active; in the data active = inhibition above about 15%
Target sequence (Q9NXA8 whole entry, looked up): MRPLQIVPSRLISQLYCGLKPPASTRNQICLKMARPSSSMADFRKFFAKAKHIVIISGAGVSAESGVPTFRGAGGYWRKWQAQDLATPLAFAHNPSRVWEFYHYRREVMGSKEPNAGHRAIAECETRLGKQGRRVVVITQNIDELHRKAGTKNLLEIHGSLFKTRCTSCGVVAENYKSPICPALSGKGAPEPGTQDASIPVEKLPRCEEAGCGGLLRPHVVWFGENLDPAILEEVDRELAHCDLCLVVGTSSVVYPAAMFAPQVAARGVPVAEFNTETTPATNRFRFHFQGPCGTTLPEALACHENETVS
E-selectin induc = E-selectin induction in HUVECs, primary screen, imaging, HUVEC, immunofluorescence imaging, single point | normalized: neutral wells 0, TNF-alpha wells 100 | AID 686992, 2013 | 0.37% of 260,000 active | activation, % at 7.58 µM | P16581;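 active = mean E-selectin-positive cell signal at least 10% of the positive control, reached in at least 60% of replicates, without over 20% cell loss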
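Test system: HUVEC; input: 3,000 HUVEC/well; measured by: immunofluorescence imaging; read-out: % PE-positive cells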
ERAP1 HTS inh = human ERAP1 aminopeptidase inhibitors, primary screen, biochemical, single point, plate reader. Endoplasmic reticulum aminopeptidase 1 (Homo sapiens), Q9NZ08. recombinant ERAP1, Leu-AMC fluorescence, 60 min. inhibition, % at 10.7 µM. 0.15% of 340,000 active;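 active = mean replicate inhibition of at least 30%, or all replicates individually reaching that 30% level; inactive = mean below 30% and not every replicate reaching it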
Of the large screens only hits and unclear results are named; the others gave an inactive call.

CCOc1ccc(NC(=O)COC(=O)Cc2ccsc2)cc1	SIRT5 block 20 (no result: rRNA inh HTS)
O=C(CSc1nnc(-c2c[nH]c3ccccc23)o1)N1CCCCC1	rRNA inh HTS -33 (no result: E-selectin induc)
CN(C)/C=N/c1ncc(C(=O)c2ccc(-c3ccccc3)cc2)s1	rRNA inh HTS -18
O=[N+]([O-])c1ccc(S(=O)Cc2ccccc2)c([N+](=O)[O-])c1 (centres undefined)	none
C[C@@H]1CN([C@H](C)CO)C(=O)Cc2cc(NS(=O)(=O)c3ccc(F)cc3)ccc2O[C@H]1CN(C)S(=O)(=O)c1ccc(Cl)cc1	E-selectin induc 29 (no result: AF4-AF9 inh, S100A4 inh HTS, SIRT5 block, ERAP1 HTS inh)
C[C@H]1CN([C@@H](C)CO)C(=O)c2cc(-c3ccc(C#N)cc3)cnc2O[C@@H]1CN(C)Cc1cccnc1	none
COCC#Cc1cnc2c(c1)C(=O)N([C@H](C)CO)C[C@H](C)[C@H](CN(C)S(=O)(=O)c1cn(C)cn1)O2	none
CNC[C@H]1Oc2ccc(NC(=O)Cc3ccccc3)cc2CC(=O)N([C@H](C)CO)C[C@H]1C	none
COc1ccc(CNC(=O)N2CCN(c3ccccc3)CC2)cc1	SIRT5 block 16
Cc1ccc(S(=O)(=O)N(C)C[C@H]2OCCCC[C@@H](C)Oc3ccc(NS(=O)(=O)c4ccc(Cl)cc4)cc3C(=O)N([C@@H](C)CO)C[C@@H]2C)cc1	SIRT5 block 21
CCN1CCN(Cc2c(O)ccc3c(C)cc(=O)oc23)CC1	ERAP1 HTS inh 32.8
COc1ccc2c(c1)c(CC(=O)Nc1cccc(S(N)(=O)=O)c1)c(C)n2C(=O)c1ccc(Cl)cc1	SIRT5 block 17 (no result: ERAP1 HTS inh)
C[C@H]1CN([C@@H](C)CO)S(=O)(=O)c2ccc(-c3cccc(C#N)c3)cc2O[C@@H]1CN(C)C(=O)Nc1cc(F)ccc1F	none
C[C@@H]1CN([C@H](C)CO)C(=O)c2cc(NC(=O)NC3CCCCC3)ccc2O[C@@H](C)CCCCO[C@H]1CN(C)Cc1ccncc1	none
C[C@H](CO)N1C[C@H](C)[C@@H](CN(C)Cc2ccncc2)Oc2ccc(NC(=O)NC3CCCCC3)cc2CC1=O	none
COc1cc([N+](=O)[O-])ccc1NC(=O)C[n+]1ccccc1	none (no result: AF4-AF9 inh, rRNA inh HTS, S100A4 inh HTS, SIRT5 block, ERAP1 HTS inh)
CCN(c1ccccc1)S(=O)(=O)c1ccc2c(c1)N(C(C)=O)CCS2	rRNA inh HTS -26 (no result: E-selectin induc)
CC(C)NC(=O)N(C)C[C@@H]1Oc2c(NC(=O)c3cnccn3)cccc2C(=O)N([C@H](C)CO)C[C@@H]1C	none
OC(c1ccccc1)(c1nc(-c2cccc(C(F)(F)F)c2)cs1)C(F)(F)F (centres undefined)	none
Cc1ccc(S(=O)(=O)NC(=O)C2(C)CCN2C(=O)CCc2ccc(Cl)cc2Cl)cc1 (centres undefined)	none
Cc1cccc2cc(-c3ccccc3)c(-c3ccccc3)c[n+]12	rRNA inh HTS -42
CN(C)CCCNc1ccc(-c2cc(Nc3cccc(Cl)c3)ncn2)cn1	rRNA inh HTS -20 (no result: SIRT5 block, E-selectin induc)
CCCC#Cc1ccc2c(c1)O[C@@H](CN(C)S(=O)(=O)c1cccc(F)c1)[C@H](C)CN([C@@H](C)CO)S2(=O)=O	none
CCCC(=O)Nc1ccc2c(c1)OC[C@H](C)N(Cc1nccs1)C[C@@H](C)[C@H](OC)CN(C)C2=O	none (no result: AF4-AF9 inh, S100A4 inh HTS, SIRT5 block, ERAP1 HTS inh)
CNC[C@@H]1Oc2ccc(NC(C)=O)cc2C(=O)N(C)C[C@H]1C	none (no result: AF4-AF9 inh, S100A4 inh HTS, SIRT5 block, E-selectin induc, ERAP1 HTS inh)
CCOc1ccc(NC(=O)c2[nH]c(C)c(C(C)=O)c2C)cc1	none
O=C(c1ccccc1)c1ccc(C(=O)N2CCN(c3ccccc3Cl)CC2)cc1	none
C[C@@H]1CN([C@H](C)CO)C(=O)Cc2cc(NC(=O)Nc3ccccc3)ccc2O[C@H]1CN(C)C(=O)Nc1ccc(F)cc1	none
Cn1ncc(Br)c1C(=O)NC1C2CC3CC(C2)CC1C3 (centres undefined)	rRNA inh HTS -30.3
COc1ccc(NC(=O)Nc2ccc3c(c2)C(=O)N([C@@H](C)CO)C[C@@H](C)[C@@H](CN(C)Cc2ccc(C(F)(F)F)cc2)OCCCC[C@@H](C)O3)cc1	SIRT5 block 16.9
CN(c1ccc(Cl)cc1)c1cc2c(c3c1ccn3C)C1CCC2C1 (centres undefined)	none
COc1ccc2c3c([nH]c2c1)[C@H](CO)N(C(=O)C1CCCC1)CC31CN(C)C1	none (no result: SIRT5 block)
CNC(=O)C[C@H]1CC[C@@H]2[C@@H](COc3ccc(NC(=O)C4CCCCC4)cc3C(=O)N2C)O1	none (no result: S100A4 inh HTS, SIRT5 block, ERAP1 HTS inh)
COc1ccc(S(=O)(=O)N(C)C[C@@H]2Oc3ccc(NS(=O)(=O)c4ccc(C)cc4)cc3C(=O)N([C@H](C)CO)C[C@H]2C)cc1	none
O=S(=O)(NCc1cc(-c2ccccc2)no1)c1ccccc1	rRNA inh HTS -23 (no result: E-selectin induc)
CCN(CC)CCn1c(N)nc2ccccc21	none
C[C@@H]1CN([C@H](C)CO)C(=O)c2cc(NS(C)(=O)=O)ccc2O[C@@H]1CN(C)C(=O)Nc1ccccc1	E-selectin induc 82
O=C(O)c1ccc2c(c1)ncn2C1CCCC1	SIRT5 block 21
COc1ccccc1C#Cc1ccc([C@H]2[C@@H](C#N)N(C(=O)C3CCCC3)[C@H]2CO)cc1	none
CC(c1ccon1)N(C)C(=O)c1cccc(OC2CCN(S(C)(=O)=O)CC2)c1 (centres undefined)	SIRT5 block 15.2 (no result: E-selectin induc)
O=C(COC(=O)c1cccc(S(=O)(=O)N2CCN(c3ccccc3)CC2)c1)NCC1CCCO1 (centres undefined)	none (no result: ERAP1 HTS inh)
C[C@@H]1CN([C@H](C)CO)C(=O)c2cc(NS(=O)(=O)c3ccccc3)ccc2O[C@@H]1CN(C)C(=O)NC1CCCCC1	E-selectin induc 117
CC(=O)Oc1ccc2c(=O)c(-c3ccccc3)coc2c1	rRNA inh HTS -24 (no result: E-selectin induc)
O=c1c2c([N+](=O)[O-])cc([N+](=O)[O-])cc2sn1Cc1ccccc1	SIRT5 block 20, ERAP1 HTS inh 88
Fc1ccccc1CNCCC(Cc1ccccc1)c1ccc2c(c1)OCO2 (centres undefined)	rRNA inh HTS -51
CO[C@H]1CN(C)C(=O)c2cc(NC(=O)NC(C)C)ccc2OC[C@@H](C)N(C(=O)CC2CC2)C[C@@H]1C	SIRT5 block 20
Cc1cc(=O)oc2c(CN3CCN(CCO)CC3)c(O)ccc12	ERAP1 HTS inh 40.2
COc1cc(CCC(=O)OCC(=O)Nc2ccccc2C#N)cc(OC)c1OC	E-selectin induc 458.4
CC(C)NC(=O)Nc1ccc2c(c1)CC(=O)N([C@@H](C)CO)C[C@H](C)[C@H](CN(C)Cc1ccc(C(=O)O)cc1)O2	E-selectin induc 42
